From BindingDB's records for doi:10.1016/j.ejmech.2011.01.016 (National Institute of Pharmaceutical Education and Research, 2011)

Target: Reverse transcriptase (Human immunodeficiency virus 1, UniProt Q9WKE8)
Experiment: Inhibition of Human immunodeficiency virus 1 NL4.3 reverse transcriptase activity
Summary of the method: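 Colorimetric HIV-1 reverse transcriptase inhibition assay run with a commercial RT assay kit per the manufacturer's protocol; nevirapine positive control; IC50 determined.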

SMILES	IC50 [µM]
COc1cc2c(cc1O)CC[n+]1cc3c(OC)c(OC)ccc3cc1-2 [jatrorrhizine]	209
COc1ccc2cc3[n+](cc2c1OC)CCc1cc2c(cc1-3)OCO2 [Berberinechloride]	297
COc1cc2c(cc1O)-c1cc3ccc(OC)c(OC)c3c[n+]1CC2 [2-hydroxy-3,9,10-trimethoxy-5,6-dihydroisoquino[3,2-a]isoquinolinium]	171
